# ChEMBL document CHEMBL4229360, “Antimalarial agents against both sexual and asexual parasites stages: structure-activity relationships and biological studies of the Malaria Box compound 1-[5-(4-bromo-2-chlorophenyl)furan-2-yl]-N-[(piperidin-4-yl)methyl]methanamine (MMV019918) and analogues” (Eur J Med Chem, 2018)
# Active and inactive are the calls of the source. The calls are words filed in the database; no cut-off is given here.
# What was measured:
# [1] = target: Voltage-dependent L-type calcium channel subunit alpha-1C (Rattus norvegicus, UniProt P22002); assay: Inhibition of CaV1.2 channel in rat tail artery myocytes assessed as reduction in Ba2+ current at -50 mV holding potential by whole-cell patch-clamp assay; type: cell-based
# Procedure, shortened: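 Freshly isolated rat tail artery smooth muscle cells (collagenase digestion), whole-cell patch clamp at 20–22 °C. External solution: 5 mM Ba2+, 30 mM TEA; Cs+-based internal solution, pH 7.4. Currents from 250-ms pulses to 0 mV from Vh −50 mV at 0.067 Hz, after 7–10 min stabilisation. Leak corrected with 10 μM nifedipine. Peak current as % of control; n = 3–6 cells from ≥3 animals.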
# [2] = Cardiotoxicity in Langendorff perfused Wistar rat heart assessed as cycle length interval time at 0.1 uM by electrocardiography (reference value: 217.15 to 242.23 milliseconds); type: toxicity, tissue-based
# [3] = Cardiotoxicity in Langendorff perfused Wistar rat heart assessed as QRS interval time at 10 uM by electrocardiography (reference value: 13.31 to 14.35 milliseconds); type: toxicity, tissue-based
# [4] = target: T1, Phosphoethanolamine N-methyltransferase (Plasmodium falciparum) (UniProt Q8IDQ9); assay: Inhibition of plasmodium falciparum phosphoethanolamine N-methyltransferase expressed in Escherichia coli assessed as remaining enzyme activity at 100 uM using phosphoethanolamine as substrate and [methyl-14C] SAM by radiochemical assay
# T1 sequence (whole entry): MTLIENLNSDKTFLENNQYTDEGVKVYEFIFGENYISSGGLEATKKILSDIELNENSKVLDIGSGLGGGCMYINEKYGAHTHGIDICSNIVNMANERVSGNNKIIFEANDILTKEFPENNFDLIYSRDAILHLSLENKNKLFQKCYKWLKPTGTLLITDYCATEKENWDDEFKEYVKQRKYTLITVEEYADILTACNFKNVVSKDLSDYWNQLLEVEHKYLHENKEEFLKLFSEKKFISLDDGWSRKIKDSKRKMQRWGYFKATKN
# Procedure, shortened: (§1)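 Recombinant PfPMT purified from E. coli, 2 μg per 100 μL reaction. Buffer 0.1 M HEPES-KOH pH 8.0, 2 mM Na2EDTA, 10% glycerol, 5% DMSO, with 30 μM SAM (100 nCi [methyl-14C]SAM) and 55 μM phosphoethanolamine; radiochemical read-out.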
# Plasmodium berghei = assay: Antimalarial activity against liver stage form of mCherry expressing Plasmodium berghei ANKA sporozoites infected in mouse primary hepatocytes assessed as reduction in parasite load at 0.0625 to 4 uM administered 2 hrs post infection and measured after 48 hrs post infection with medium change at 24 hrs post infection by fluorescent microscopic analysis; type: functional, organism-based
# Procedure, shortened: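 Parasite number and size in unfixed cells by automated microscopy at 48 hpi. Detached cells collected at 65 hpi, counted by fluorescence microscopy, expressed as % of 48 h parasite number. n = 4; one-way ANOVA with Dunnett's test.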
# [5] = Cardiotoxicity in Langendorff perfused Wistar rat heart assessed as frequency of heart rate at 3 uM by electrocardiography (reference value: 247.05 to 275.90 bpm); type: toxicity, tissue-based
# [6] = Cardiotoxicity in Langendorff perfused Wistar rat heart assessed as PQ interval time at 1 uM by electrocardiography (reference value: 41.13 to 42.63 milliseconds); type: toxicity, tissue-based
# [7] = Cardiotoxicity in Langendorff perfused Wistar rat heart assessed as QRS interval time at 1 uM by electrocardiography (reference value: 13.31 to 14.35 milliseconds); type: toxicity, tissue-based
# Plasmodium falciparum = assay: Antiplasmodial activity against gametocytes of Plasmodium falciparum NF54 infected in Anopheles mosquitoes assessed as decrease in infection prevalance measured at baseline infection intensity of 30 oocysts/midgut pre-treated with compound for 24 hrs before feeding and measured 8 days post infection by standard membrane feeding assay; type: functional, organism-based
# Procedure, shortened: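 NF54-HGL luciferase-reporter gametocytes were pre-incubated with compound for 24 h, then membrane-fed to Anopheles mosquitoes. Infection was read by luminescence 8 d post-infection, with 24 mosquitoes analysed per feed and each feed done in duplicate. IC50 was derived for infection intensity and for prevalence at a baseline of 30 oocysts/midgut.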
# [8] = Cardiotoxicity in Langendorff perfused Wistar rat heart assessed as QRS interval time at 0.1 uM by electrocardiography (reference value: 13.31 to 14.35 milliseconds); type: toxicity, tissue-based
# [9] = Cardiotoxicity in Langendorff perfused Wistar rat heart assessed as frequency of heart rate at 10 uM by electrocardiography (reference value: 247.05 to 275.90 bpm); type: toxicity, tissue-based
# [10] = Cardiotoxicity in Langendorff perfused Wistar rat heart assessed as cycle length interval time at 10 uM by electrocardiography (reference value: 217.15 to 242.23 milliseconds); type: toxicity, tissue-based
# [11] = Cardiotoxicity in Langendorff perfused Wistar rat heart assessed as PQ interval time at 10 uM by electrocardiography (reference value: 41.13 to 42.63 milliseconds); type: toxicity, tissue-based
# [12] = Cytotoxicity against mouse NIH/3T3 cells after 24 hrs by neutral red uptake assay; type: cell-based, NIH3T3; details: read-out: TC50
# Procedure, shortened: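 NIH3T3 cells exposed for 24 h; viability by neutral red uptake. Mean of three experiments, six replicates each.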
# [13] = target: T2, Phosphoethanolamine N-methyltransferase (Plasmodium falciparum, UniProt Q8IDQ9); assay: Inhibition of plasmodium falciparum phosphoethanolamine N-methyltransferase expressed in Escherichia coli using phosphoethanolamine as substrate and [methyl-14C] SAM by radiochemical assay; procedure, shortened: as §1
# T2 sequence (Q8IDQ9 whole entry): T1 sequence (whole entry)
# Chain of Voltage-dependent L-type calcium channel subunit alpha-1C (P22002 whole entry): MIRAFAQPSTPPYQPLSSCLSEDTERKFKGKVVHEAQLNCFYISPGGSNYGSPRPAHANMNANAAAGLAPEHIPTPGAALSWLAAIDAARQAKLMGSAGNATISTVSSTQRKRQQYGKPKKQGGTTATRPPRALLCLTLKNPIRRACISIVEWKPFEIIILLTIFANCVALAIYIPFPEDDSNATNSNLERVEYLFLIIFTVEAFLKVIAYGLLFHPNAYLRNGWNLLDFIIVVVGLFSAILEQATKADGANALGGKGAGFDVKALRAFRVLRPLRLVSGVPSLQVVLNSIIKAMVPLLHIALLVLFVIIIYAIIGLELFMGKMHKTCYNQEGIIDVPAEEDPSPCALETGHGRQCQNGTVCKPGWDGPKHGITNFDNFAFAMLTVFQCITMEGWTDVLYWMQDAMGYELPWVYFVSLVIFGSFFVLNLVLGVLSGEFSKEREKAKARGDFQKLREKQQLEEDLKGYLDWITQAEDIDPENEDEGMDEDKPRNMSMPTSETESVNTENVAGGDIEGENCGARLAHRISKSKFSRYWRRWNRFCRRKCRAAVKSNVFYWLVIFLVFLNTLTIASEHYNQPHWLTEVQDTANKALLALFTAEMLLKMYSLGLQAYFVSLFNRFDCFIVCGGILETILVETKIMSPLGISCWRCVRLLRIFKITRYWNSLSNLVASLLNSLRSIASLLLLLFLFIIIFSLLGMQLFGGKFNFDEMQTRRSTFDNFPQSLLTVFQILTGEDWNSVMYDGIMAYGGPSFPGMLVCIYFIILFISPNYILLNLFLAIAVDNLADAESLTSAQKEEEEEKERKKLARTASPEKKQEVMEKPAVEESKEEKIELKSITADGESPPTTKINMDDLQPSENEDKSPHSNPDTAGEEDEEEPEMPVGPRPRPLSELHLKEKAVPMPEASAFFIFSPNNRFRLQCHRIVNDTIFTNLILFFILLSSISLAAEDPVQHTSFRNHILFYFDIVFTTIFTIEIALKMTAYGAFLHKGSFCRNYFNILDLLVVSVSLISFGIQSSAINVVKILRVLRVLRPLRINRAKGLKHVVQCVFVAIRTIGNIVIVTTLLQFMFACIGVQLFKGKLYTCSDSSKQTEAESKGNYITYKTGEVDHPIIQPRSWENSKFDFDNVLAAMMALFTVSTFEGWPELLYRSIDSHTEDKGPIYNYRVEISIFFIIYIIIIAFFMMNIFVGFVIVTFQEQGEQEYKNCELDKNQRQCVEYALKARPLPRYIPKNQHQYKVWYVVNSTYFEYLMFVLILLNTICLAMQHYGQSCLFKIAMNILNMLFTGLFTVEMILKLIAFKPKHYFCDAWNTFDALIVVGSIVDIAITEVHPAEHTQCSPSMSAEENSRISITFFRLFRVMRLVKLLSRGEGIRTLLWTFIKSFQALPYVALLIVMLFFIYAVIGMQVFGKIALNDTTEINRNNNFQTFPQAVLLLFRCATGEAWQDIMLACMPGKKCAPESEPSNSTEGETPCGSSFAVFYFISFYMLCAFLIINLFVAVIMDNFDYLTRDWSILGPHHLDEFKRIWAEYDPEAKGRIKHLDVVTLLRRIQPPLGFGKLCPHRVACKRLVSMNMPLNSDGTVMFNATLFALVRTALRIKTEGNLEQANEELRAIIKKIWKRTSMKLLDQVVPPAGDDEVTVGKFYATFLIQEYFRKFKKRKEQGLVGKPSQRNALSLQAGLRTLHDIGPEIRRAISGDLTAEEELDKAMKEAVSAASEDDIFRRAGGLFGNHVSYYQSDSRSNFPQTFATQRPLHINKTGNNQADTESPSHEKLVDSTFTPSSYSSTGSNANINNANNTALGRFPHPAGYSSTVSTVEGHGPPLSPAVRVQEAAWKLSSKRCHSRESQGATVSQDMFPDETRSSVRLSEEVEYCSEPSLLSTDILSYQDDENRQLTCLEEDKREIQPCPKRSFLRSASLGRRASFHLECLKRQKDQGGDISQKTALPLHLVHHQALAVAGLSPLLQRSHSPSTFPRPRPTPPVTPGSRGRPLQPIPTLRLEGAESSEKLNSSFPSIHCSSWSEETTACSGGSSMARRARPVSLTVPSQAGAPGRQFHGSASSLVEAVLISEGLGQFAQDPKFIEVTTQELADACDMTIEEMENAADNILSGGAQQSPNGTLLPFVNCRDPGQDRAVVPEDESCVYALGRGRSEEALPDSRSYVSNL
smiles,measurement,setting,value
Clc1ccc(-c2ccc(CNCC3CCNCC3)o2)c(-c2ccccc2)c1,IC50,[1],3.3 µM
same,inhibition (INH),[1]; rat,Dose-dependent effect
same,Time,[2],218.32 ms
same,Time,[3],17.91 ms
same,Activity,[4],30%
same,Activity,Plasmodium berghei,inactive
same,Activity,[5],276.4 bpm
same,Time,[6],41.59 ms
same,Time,[7],13.7 ms
same,IC50,Plasmodium falciparum,0.83 µM
same,Time,[8],14.2 ms
same,Activity,[9],259.41 bpm
same,Time,[10],232.2 ms
same,Time,[11],65.08 ms
same,CC50 at 24 h,[12],20 µM
same,IC50,[13],44.3 µM
